Source: ChEMBL document CHEMBL1828498, “Identification and characterization of a novel integrin-linked kinase inhibitor” (J Med Chem, 2011)
The source made the active and inactive calls. The rule behind the calls is not given here.

Assays:
[1] = biological target: T1, 3-phosphoinositide-dependent protein kinase 1 (Homo sapiens) (UniProt O15530); assay: Inhibition of PDK2 in human PC3 cells assessed as Akt Thr-308 dephosphorylation by Western blot analysis; type: functional, cell-based; conditions: PC-3
T1 sequence (whole entry): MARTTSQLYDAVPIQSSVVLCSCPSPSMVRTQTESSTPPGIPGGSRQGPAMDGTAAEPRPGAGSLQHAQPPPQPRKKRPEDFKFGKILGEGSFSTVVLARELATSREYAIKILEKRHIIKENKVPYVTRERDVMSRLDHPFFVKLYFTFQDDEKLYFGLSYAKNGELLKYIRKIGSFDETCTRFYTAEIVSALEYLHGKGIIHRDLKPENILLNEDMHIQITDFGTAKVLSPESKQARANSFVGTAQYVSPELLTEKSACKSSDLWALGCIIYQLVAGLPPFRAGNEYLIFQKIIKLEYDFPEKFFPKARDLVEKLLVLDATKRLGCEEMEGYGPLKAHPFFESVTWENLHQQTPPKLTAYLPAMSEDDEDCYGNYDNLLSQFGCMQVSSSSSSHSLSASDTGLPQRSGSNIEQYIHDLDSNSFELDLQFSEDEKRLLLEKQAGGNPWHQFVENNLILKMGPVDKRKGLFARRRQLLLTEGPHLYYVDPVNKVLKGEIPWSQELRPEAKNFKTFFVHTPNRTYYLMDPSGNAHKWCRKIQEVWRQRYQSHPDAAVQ
In short: (§1)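 Cells exposed 24 h in 5% FBS medium, final DMSO 0.1%; lysed in 1% SDS/10 mM EDTA/50 mM Tris pH 8.1, equal protein on SDS-PAGE, nitrocellulose, primary antibody 1:1000 at 4°C for 2 h, HRP secondary 1:5000, ECL detection; blots representative of three independent experiments.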

[2] = tested on: 3-phosphoinositide dependent protein kinase-2, PDK2; assay: Inhibition of PDK2 in human PC3 cells assessed as Akt Ser-473 dephosphorylation by Western blot analysis; type: functional, cell-based; conditions: PC-3; in short: as §1

SMILES	inhibition [1]	inhibition [2]
O=C(Nc1ccc(-n2nc(C(F)(F)F)cc2-c2ccc3c(ccc4ccccc43)c2)cc1)N1CCOCC1	inactive	inactive
NCC(=O)Nc1ccc(-n2nc(C(F)(F)F)cc2-c2ccc3c(c2)oc2ccccc23)cc1	inactive	inactive
COc1cc([N+](=O)[O-])ccc1S(=O)(=O)N1CCN(c2ccc(-n3nc(C(F)(F)F)cc3-c3ccc4c(ccc5ccccc54)c3)cc2)CC1	inactive	inactive
COc1ccc(S(=O)(=O)N2CCN(c3ccc(-n4nc(C(F)(F)F)cc4-c4ccc5c(ccc6ccccc65)c4)cc3)CC2)cc1	inactive	inactive
N#Cc1ccc(C(=O)N2CCN(c3ccc(-n4nc(C(F)(F)F)cc4-c4ccc5c(ccc6ccccc65)c4)cc3)CC2)cc1	inactive	inactive
N#Cc1cccc(C(=O)N2CCN(c3ccc(-n4nc(C(F)(F)F)cc4-c4ccc5c(ccc6ccccc65)c4)cc3)CC2)c1	inactive	inactive
NCCC(=O)Nc1ccc(-n2nc(C(F)(F)F)cc2-c2ccc3ccc4ccccc4c3c2)cc1	inactive	inactive
NCCC(=O)Nc1ccc(-n2nc(C(F)(F)F)cc2-c2ccc3c(ccc4ccccc43)c2)cc1	inactive	inactive
NC(=O)CNc1ccc(-n2nc(C(F)(F)F)cc2-c2ccc3c(ccc4ccccc43)c2)cc1	inactive	inactive
CNC(=O)CCc1cc(-c2ccc3c(ccc4ccccc43)c2)n(-c2ccc(N3CCNCC3)cc2)n1	inactive	inactive
O=C(c1cccc([N+](=O)[O-])c1)N1CCN(c2ccc(-n3nc(C(F)(F)F)cc3-c3ccc4c(ccc5ccccc54)c3)cc2)CC1	inactive	inactive
CCNC(=O)c1cc(-c2ccc3ccc4ccccc4c3c2)n(-c2ccc(NC(=O)CN)cc2)n1	inactive	inactive
CCNC(=O)c1cc(-c2ccc3ccc4ccccc4c3c2)n(-c2ccc(NC(=O)CCN)cc2)n1	inactive	inactive
CNC(=O)CCc1cc(-c2ccc(-c3ccc(C#N)cc3)cc2)n(-c2ccc(N3CCNCC3)cc2)n1	inactive	inactive
CNC(=O)c1cc(-c2ccc3c(ccc4ccccc43)c2)n(-c2ccc(NC(=O)CCN)cc2)n1	inactive	inactive
NCCCC[C@H](N)C(=O)Nc1ccc(-n2nc(C(F)(F)F)cc2-c2ccc3c(ccc4ccccc43)c2)cc1	inactive	inactive
CC(C)NC(=O)CCc1cc(-c2ccc(-c3ccc(C(F)(F)F)cc3)cc2)n(-c2ccc(NC(=O)CCN)cc2)n1	inactive	inactive
CCNC(=O)c1cc(-c2ccc(-c3ccc(C(F)(F)F)cc3)cc2)n(-c2ccc(NC(=O)CCN)cc2)n1	inactive	inactive
O=C(c1ccc(OC(F)(F)F)cc1)N1CCN(c2ccc(-n3nc(C(F)(F)F)cc3-c3ccc4c(ccc5ccccc54)c3)cc2)CC1	inactive	inactive
CNC(=O)c1cc(-c2ccc3c(ccc4ccccc43)c2)n(-c2ccc(NC(=O)CN)cc2)n1	inactive	inactive
CNC(=O)c1cc(-c2ccc3ccc4ccccc4c3c2)n(-c2ccc(NC(=O)CN)cc2)n1	inactive	inactive

SMILES	inhibition [1]	inhibition [2]
NCCCC[C@@H](N)C(=O)Nc1ccc(-n2nc(C(F)(F)F)cc2-c2ccc3c(ccc4ccccc43)c2)cc1	inactive	inactive
CC(=O)c1ccc(S(=O)(=O)N2CCN(c3ccc(-n4nc(C(F)(F)F)cc4-c4ccc5c(ccc6ccccc65)c4)cc3)CC2)cc1	inactive	inactive
CCC(C)C(N)C(=O)Nc1ccc(-n2nc(C(F)(F)F)cc2-c2ccc(-c3ccc(C(F)(F)F)cc3)cc2)cc1 (centres undefined)	inactive	inactive
NC(=O)c1cccc(C(=O)N2CCN(c3ccc(-n4nc(C(F)(F)F)cc4-c4ccc5c(ccc6ccccc65)c4)cc3)CC2)c1	inactive	inactive
O=[N+]([O-])c1ccc(S(=O)(=O)N2CCN(c3ccc(-n4nc(C(F)(F)F)cc4-c4ccc5c(ccc6ccccc65)c4)cc3)CC2)cc1	inactive	inactive
CNC(=O)CCc1cc(-c2ccc(-c3ccc(C(F)(F)F)cc3)cc2)n(-c2ccc(NC(=O)CCN)cc2)n1	inactive	inactive
CC(C)NC(=O)c1cc(-c2ccc(-c3ccc(C(F)(F)F)cc3)cc2)n(-c2ccc(NC(=O)CCN)cc2)n1	inactive	inactive
NC(=O)CCNc1ccc(-n2nc(C(F)(F)F)cc2-c2ccc3c(ccc4ccccc43)c2)cc1	inactive	inactive
O=C(c1ccc([N+](=O)[O-])cc1)N1CCN(c2ccc(-n3nc(C(F)(F)F)cc3-c3ccc4c(ccc5ccccc54)c3)cc2)CC1	inactive	inactive
NS(=O)(=O)c1ccc(-n2nc(C(F)(F)F)cc2-c2ccc3c(ccc4ccccc43)c2)cc1	inactive	inactive
NCCCC[C@H](N)C(=O)Nc1ccc(-n2nc(C(F)(F)F)cc2-c2ccc(-c3ccc(C(F)(F)F)cc3)cc2)cc1	inactive	inactive
CNC(=O)c1cc(-c2ccc(-c3ccc(C(F)(F)F)cc3)cc2)n(-c2ccc(NC(=O)CCN)cc2)n1	inactive	inactive
O=[N+]([O-])c1ccc(S(=O)(=O)N2CCN(c3ccc(-n4nc(C(F)(F)F)cc4-c4ccc5c(ccc6ccccc65)c4)cc3)CC2)c([N+](=O)[O-])c1	inactive	inactive
CC(=O)c1cc(C(=O)N2CCN(c3ccc(-n4nc(C(F)(F)F)cc4-c4ccc5c(ccc6ccccc65)c4)cc3)CC2)ccc1Cl	inactive	inactive
NCCC(=O)Nc1ccc(-n2nc(C(F)(F)F)cc2-c2ccc3c(c2)oc2ccccc23)cc1	inactive	inactive
FC(F)(F)c1ccc(-c2ccc(-c3cc(C(F)(F)F)nn3-c3ccc(N4CCNCC4)cc3)cc2)cc1	inactive	inactive
NCC(=O)Nc1ccc(-n2nc(C(F)(F)F)cc2-c2ccc3ccc4ccccc4c3c2)cc1	inactive	inactive
O=C1CCC(=O)N1c1ccc(-n2nc(C(F)(F)F)cc2-c2ccc3c(ccc4ccccc43)c2)cc1	inactive	inactive
CC(=O)Nc1ccc(S(=O)(=O)N2CCN(c3ccc(-n4nc(C(F)(F)F)cc4-c4ccc5c(ccc6ccccc65)c4)cc3)CC2)cc1	inactive	inactive
NS(=O)(=O)Nc1ccc(-n2nc(C(F)(F)F)cc2-c2ccc3c(ccc4ccccc43)c2)cc1	inactive	inactive
O=C(c1ccc(Cl)c([N+](=O)[O-])c1)N1CCN(c2ccc(-n3nc(C(F)(F)F)cc3-c3ccc4c(ccc5ccccc54)c3)cc2)CC1	inactive	inactive
